Experimental data reported in ChEMBL document CHEMBL3352065, “Greensporones: resorcylic acid lactones from an aquatic Halenospora sp” (J Nat Prod, 2014).
The source made the active and inactive calls. The calls are words filed in the database; no cut-off is given here.

Legend:
TAK1/TAB1 (Homo sapiens) = TAK1/TAB1 (Homo sapiens) (UniProt Q15750+O43318); experiment: Inhibition of Tak1-TAB1 (unknown origin) assessed as enzyme activity by Kinase-Glo Plus luminescence kinase assay; assay type: protein-complex assay
MDA-MB-435 [1] = experiment: Cytotoxicity against human MDA-MB-435 cells assessed as cell viability after 72 hrs; assay type: functional, cell-based; conditions: MDA-MB-435, 72 h
Summary of the method: (§1)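 ATCC lines grown in RPMI 1640 with 10% FBS, penicillin and streptomycin at 37 °C, 5% CO2. Log-phase cells were trypsinized, washed twice, seeded at 5000/well and incubated overnight. Compound was added from DMSO at 20, 4, 0.8, 0.16 and 0.032 μM (0.5% DMSO final) for 72 h at 37 °C. Viable cells were read by commercial absorbance assay. IC50 is growth inhibition to 50% of DMSO control.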

HT-29 [2] = experiment: Cytotoxicity against human HT-29 cells assessed as cell viability after 72 hrs; assay type: functional, cell-based; conditions: HT-29, 72 h; summary of the method: as §1
MDA-MB-435 [3] = experiment: Cytotoxicity against human MDA-MB-435 cells assessed as cell viability at 1 nM after 72 hrs; assay type: functional; conditions: MDA-MB-435, 72 h, read-out: Activity
Summary of the method: (§2)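 Vinblastine was the positive control, at 10 nM in HT-29 and 1 nM in MDA-MB-435 cells. Cells were seeded at 5000/well, incubated overnight, then exposed for 72 h at 37 °C in 5% CO2. Viability was read by absorbance assay of viable cells and expressed as % viable cells.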

HT-29 [4] = experiment: Cytotoxicity against human HT-29 cells assessed as cell viability at 10 nM after 72 hrs; assay type: functional; conditions: HT-29, 72 h, read-out: Activity; summary of the method: as §2

Structure (SMILES) | inhibition (TAK1/TAB1 (Homo sapiens)) | IC50 (MDA-MB-435 [1]) [µM] | IC50 (HT-29 [2]) [µM] | viability at 0.001 µM (MDA-MB-435 [3]) [%] | viability at 0.01 µM (HT-29 [4]) [%]
COc1cc(O)c(Cl)c2c1C(=O)O[C@@H](C)CC[C@@H](O)CCCCC(=O)C2 | inactive |  |  |  | 
COc1cc(O)cc2c1C(=O)O[C@@H](C)CC[C@H]1CC[C@H](CC(=O)C2)O1 | inactive |  |  |  | 
COc1cc(O)c(Cl)c2c1C(=O)O[C@@H](C)CC[C@@H](O)CC/C=C\C(=O)C2 | inactive |  |  |  | 
COc1cc(O)c(Cl)c2c1C(=O)O[C@@H](C)CCC(=O)CCCCC(=O)C2 | inactive |  |  |  | 
C[C@H]1CCCCC/C=C/C(=O)Cc2cc(O)cc(O)c2C(=O)O1 | inactive | 14.5 | 13.8 |  | 
CC[C@]1(O)C[C@@H]2CN(CCc3c([nH]c4ccccc34)[C@@](C(=O)OC)(c3cc4c(cc3OC)N(C)[C@H]3[C@@](O)(C(=O)OC)[C@H](OC(C)=O)[C@]5(CC)C=CCN6CC[C@]43[C@@H]65)C2)C1 [VINBLASTINE] |  |  |  | 21 | 44

Continued, in another order:

inhibition (TAK1/TAB1 (Homo sapiens)) | Structure (SMILES) | IC50 (MDA-MB-435 [1]) [µM] | IC50 (HT-29 [2]) [µM] | viability at 0.001 µM (MDA-MB-435 [3]) [%] | viability at 0.01 µM (HT-29 [4]) [%]
inactive | COc1cc(O)c(Cl)c2c1C(=O)O[C@@H](C)CCC(=O)CC/C=C\C(=O)C2 |  |  |  | 
inactive | COc1cc(O)cc2c1C(=O)O[C@@H](C)CCCCC/C=C/C(=O)C2 | 2.9 | 7.5 |  | 
inactive | COc1cc(O)cc2c1C(=O)O[C@@H](C)CCC(=O)CC/C=C/C(=O)C2 | 14.1 | > 20 |  | 
inactive | COc1cc(O)cc2c1C(=O)O[C@@H](C)CCCCCCCC(=O)C2 |  |  |  | 
inactive | COc1cc(O)cc2c1C(=O)O[C@@H](C)CC[C@H]1CC[C@@H](CC(=O)C2)O1 |  |  |  | 
inactive | COc1cc(O)c(Cl)c2c1C(=O)O[C@@H](C)CCC(=O)CC/C=C/C(=O)C2 | 14.1 | > 20 |  | 
inactive | COc1cc(O)cc2c1C(=O)O[C@@H](C)CC[C@@H](O)CC/C=C/C(=O)C2 | 11.2 | 25.4 |  | 
